The values below come from ChEMBL document CHEMBL3526140, “Prediction of human intestinal absorption of the prodrug temocapril by in situ single-pass perfusion using rat intestine with modified hydrolase activity” (Drug Metab Dispos, 2011).

As a reminder, the logD is lipophilicity at a set pH, counting ionised and neutral species. Higher therefore signals higher lipophilicity.

Series [1] in a line: Partition coefficient, log P between n-octanol and phosphate buffer at pH 7.4. Format: physicochemical.
Series [2] relates to Jejunum. Description: Drug uptake in Wistar rat jejunum lumen assessed as rate of drug appearance at 100 uM by in-situ single-pass perfusion method. It counts as ADME, tissue-based. The following applies: in vivo. In short, it runs like this: (§1)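 Rats fasted 18–24 h, anesthetized with intraperitoneal pentobarbital. Isolated cannulated jejunal segment kept at 37°C in Krebs–Henseleit buffer with 3% BSA and 10 mM glucose. Vascular perfusion with Krebs–Henseleit (pH 7.4) at 2.5 ml/min. Lumen perfused at 0.2 ml/min with phosphate buffer (pH 5.4, 6.4 or 7.4) containing 100 µM drug plus FD-4. Luminal and vascular samples assayed by HPLC (UV 258 nm). Parameters normalized to 10 cm intestine. Mean ± S.D., n = 3–6.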

Series [3] deals with Jejunum. Nature of the series: Intracellular drug level in Wistar rat jejunum at 100 uM at pH 6.4 by in-situ single-pass perfusion method. It counts as ADME, tissue-based. Conditions: in vivo. The method in brief: as §1
In series [4] the test system is Jejunum. Description: Apparent absorption clearance in Wistar rat jejunum at 100 uM at pH 6.4 by in-situ single-pass perfusion method. It counts as ADME, tissue-based. The following applies: in vivo. The method in brief: as §1
Series [5] deals with Jejunum. Nature of the series: Drug uptake in Wistar rat jejunum blood vessel assessed as rate of drug appearance at 100 uM by in-situ single-pass perfusion method. Format: ADME, tissue-based. Conditions: in vivo. The method in brief:
as §1

The subject of series [6] is Jejunum. Nature of the series: Drug uptake in Wistar rat jejunum blood vessel assessed as rate of drug appearance at 100 uM at pH 6.4 by in-situ single-pass perfusion method. It counts as ADME, tissue-based. The following applies: in vivo, pH 6.4, 100 µM. In short, it runs like this:
as §1

Take `O=C(O)CN1C[C@@H](c2cccs2)SC[C@H](N[C@@H](CCc2ccccc2)C(=O)O)C1=O` [TEMOCAPRILAT]: the logD in series [1] came out at 2.5. In addition, the Drug uptake in series [2] came out at 2.25 nmol/min; in series [3], 2.99 nmol/g; in series [5], 1.22 nmol/min; in series [6], 0.193 nmol/min. Further, in series [4], the “CL(app)” value stood at 1.87 µL/min.
